Converted amounts (≈) assume the structure as drawn.
How the values were obtained:
Klebsiella pneumoniae [1] = assay: In vitro minimum inhibitory concentration (MIC) against Klebsiella pneumoniae A 9664 at 37 degrees C for 18 h.; type: functional
Procedure, shortened: (§1)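 Two-fold serial broth dilution in nutrient broth. Inoculum adjusted to 10^6 cfu/mL. Compounds tested from 0.0005 to 250 µg/mL.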

Staphylococcus aureus [2] = assay: In vitro minimum inhibitory concentration (MIC) against Staphylococcus aureus Smith A 9537 at 37 degrees C for 18 hr; type: functional; procedure, shortened: as §1
Enterococcus faecalis = assay: In vitro minimum inhibitory concentration (MIC) against Enterococcus faecalis A 9808 at 37 degrees C for 18 h.; type: functional; procedure, shortened: as §1
Escherichia coli [3] = assay: Efficacy on systematic infections against Escherichia coli A 15119 after oral administration in mice; type: functional; settings: read-out: PD50
Procedure, shortened: (§2)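 Mice given compound orally after lethal systemic infection. Read-out is the oral dose protecting 50% of mice from death (PD50), reported in mg/kg.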

Pseudomonas aeruginosa [4] = assay: Efficacy on systematic infections against Pseudomonas aeruginosa A 9843 after oral administration in mice; type: functional; settings: read-out: PD50; procedure, shortened: as §2
Pseudomonas aeruginosa [5] = assay: In vitro minimum inhibitory concentration (MIC) against Pseudomonas aeruginosa A 9843 at 37 degree C for 18 h; type: functional; procedure, shortened: as §1
Staphylococcus aureus [6] = assay: Efficacy on systematic infections against Staphylococcus aureus Smith A 9537 after oral administration in mice; type: functional; settings: read-out: PD50; procedure, shortened: as §2
Serratia marcescens = assay: In vitro minimum inhibitory concentration (MIC) against Serratia marcescens A 20019 at 37 degrees C for 18 hr; type: functional; procedure, shortened: as §1
Morganella morganii = assay: In vitro minimum inhibitory concentration (MIC) against Morganella morganii A 15153 at 37 degrees C for 18 h.; type: functional; procedure, shortened: as §1
Enterococcus faecium = assay: In vitro minimum inhibitory concentration (MIC) against Enterococcus faecium A 24885 at 37 degrees C for 18 h.; type: functional; procedure, shortened: as §1
Klebsiella pneumoniae [7] = assay: Efficacy on systematic infections against Klebsiella pneumoniae A 9664 after oral administration in mice; type: functional; settings: read-out: PD50; procedure, shortened: as §2
Klebsiella pneumoniae [8] = assay: In vitro minimum inhibitory concentration (MIC) against Klebsiella pneumoniae A 9664 at 37 degrees Celsius for 18 h.; type: functional; procedure, shortened: as §1
Enterobacter cloacae = assay: In vitro minimum inhibitory concentration (MIC) against Enterobacter cloacae A 9656 at 37 degrees C for 18 h.; type: functional
Escherichia coli [9] = assay: In vitro minimum inhibitory concentration (MIC) against Escherichia coli A 15119 at 37 degrees C for 18 h.; type: functional; procedure, shortened: as §1
Staphylococcus aureus [10] = assay: Efficacy on systematic infections against Staphylococcus aureus A 9537 after oral administration in mice; type: functional; settings: read-out: PD50; procedure, shortened: as §2
Escherichia coli [11] = assay: In vitro minimum inhibitory concentration (MIC) against Escherichia coli A 15119 at 37 degrees Celsius for 18 h.; type: functional; procedure, shortened: as §1
[12] = Tested for aqueous solubility; settings: aqueous medium
Pseudomonas aeruginosa [13] = assay: In vitro minimum inhibitory concentration (MIC) against Pseudomonas aeruginosa A 9843 at 37 degrees C for 18 h; type: functional; procedure, shortened: as §1
Canis familiaris = species: Canis familiaris; settings: dog, in vivo, po, 25 mg/kg
Pseudomonas aeruginosa [14] = assay: In vitro minimum inhibitory concentration (MIC) against Pseudomonas aeruginosa A 9843 at 37 degrees Celsius for 18 h; type: functional; procedure, shortened: as §1

MIC (Pseudomonas aeruginosa [14]) [µg/mL]	Structure (SMILES)	MIC (Klebsiella pneumoniae [1]) [µg/mL]	MIC (Staphylococcus aureus [2]) [µg/mL]	MIC (Enterococcus faecalis) [µg/mL]	ED50 (Escherichia coli [3]) [mg/kg]	ED50 (Pseudomonas aeruginosa [4]) [mg/kg]	MIC (Pseudomonas aeruginosa [5]) [µg/mL]	ED50 (Staphylococcus aureus [6]) [mg/kg]	MIC (Serratia marcescens) [µg/mL]	MIC (Morganella morganii) [µg/mL]	MIC (Enterococcus faecium) [µg/mL]	ED50 (Klebsiella pneumoniae [7]) [mg/kg]	MIC (Klebsiella pneumoniae [8]) [µg/mL]	MIC (Enterobacter cloacae) [µg/mL]	MIC (Escherichia coli [9]) [µg/mL]	ED50 (Staphylococcus aureus [10]) [mg/kg]	MIC (Escherichia coli [11]) [µg/mL]	solubility [12] [µg/mL]	MIC (Pseudomonas aeruginosa [13]) [µg/mL]	AUC (Canis familiaris) [ng·h/mL]
–	O=C(O)c1cn(C2CC2)c2cc(N3CCNCC3)c(F)cc2c1=O [CIPROFLOXACIN]	0.03 (≈ 0.0905 µM)	0.13 (≈ 0.392 µM)	0.5 (≈ 1.51 µM)	1	2.6	0.13 (≈ 0.392 µM)	3.4	0.3 (≈ 0.905 µM)	0.015 (≈ 0.0453 µM)	4 (≈ 12.1 µM)	1.5	–	–	–	–	–	–	–	–
–	CC(C)(C)n1cc(C(=O)O)c(=O)c2cc(F)c(N3CCNC(CF)C3)nc21.CS(=O)(=O)O (configuration not stated)	–	0.13	4	–	–	4	–	1	1	16	–	0.13	0.06	0.13	–	–	–	–	–
–	CS(=O)(=O)O.C[C@H]1CN(c2nc3c(cc2F)c(=O)c(C(=O)O)cn3C(C)(C)C)C[C@H]1N	0.03	0.015	0.13	2.4	9	0.5	–	0.25	0.5	1	4.1	–	0.13	0.25	1.6	–	–	–	–
–	CC(C)(C)n1cc(C(=O)O)c(=O)c2cc(F)c(N3C[C@@H](N)[C@@H](F)C3)nc21.CS(=O)(=O)O	0.06	0.015	0.5	–	–	2	–	0.5	0.5	4	–	–	0.25	–	–	0.25	–	–	–
–	CC(C)(C)n1cc(C(=O)O)c(=O)c2cc(F)c(N3CCNCC3)cc21	0.13 (≈ 0.374 µM)	0.06 (≈ 0.173 µM)	1 (≈ 2.88 µM)	21.7	29	–	–	0.5 (≈ 1.44 µM)	0.25 (≈ 0.72 µM)	4 (≈ 11.5 µM)	10.3	–	0.13 (≈ 0.374 µM)	0.06 (≈ 0.173 µM)	2.4	–	130 (≈ 374 µM)	0.5 (≈ 1.44 µM)	–
–	CC(C)(C)n1cc(C(=O)O)c(=O)c2cc(F)c(N3C[C@@H](CN)[C@@H](F)C3)nc21	0.25 (≈ 0.657 µM)	0.015 (≈ 0.0394 µM)	0.13 (≈ 0.342 µM)	18	18	0.5 (≈ 1.31 µM)	–	0.5 (≈ 1.31 µM)	0.5 (≈ 1.31 µM)	1 (≈ 2.63 µM)	18	–	0.25 (≈ 0.657 µM)	0.06 (≈ 0.158 µM)	4.5	–	–	–	–
–	CN1C2CCC1CN(c1cc3c(cc1F)c(=O)c(C(=O)O)cn3C(C)(C)C)C2.Cl	0.13	0.13	2	–	–	4	–	0.5	1	8	–	–	0.13	–	–	0.5	–	–	–
–	CC(C)(C)n1cc(C(=O)O)c(=O)c2cc(F)c(N3C[C@@H]4C[C@H]3CN4)cc21	0.5 (≈ 1.39 µM)	0.25 (≈ 0.696 µM)	4 (≈ 11.1 µM)	–	23	1 (≈ 2.78 µM)	–	2 (≈ 5.56 µM)	1 (≈ 2.78 µM)	16 (≈ 44.5 µM)	–	–	0.5 (≈ 1.39 µM)	2 (≈ 5.56 µM)	10	–	–	–	–
–	CC(C)(C)n1cc(C(=O)O)c(=O)c2cc(F)c(N3CCNCC3)nc21	0.13 (≈ 0.373 µM)	0.06 (≈ 0.172 µM)	0.5 (≈ 1.44 µM)	4.7	10.9	–	–	0.25 (≈ 0.718 µM)	0.25 (≈ 0.718 µM)	8 (≈ 23 µM)	4.8	–	0.06 (≈ 0.172 µM)	0.015 (≈ 0.0431 µM)	1.1	–	820 (≈ 2350 µM)	1 (≈ 2.87 µM)	50000
–	CN1CCN(c2cc3c(cc2F)c(=O)c(C(=O)O)cn3C(C)(C)C)CC1.Cl	0.25	0.03	4	–	–	–	–	1	0.25	16	–	–	0.25	0.03	–	–	–	0.5	–
2 (≈ 5.52 µM)	CC1(N)CCN(c2nc3c(cc2F)c(=O)c(C(=O)O)cn3C(C)(C)C)C1 (configuration not stated)	0.06 (≈ 0.166 µM)	0.015 (≈ 0.0414 µM)	0.5 (≈ 1.38 µM)	–	–	–	–	0.5 (≈ 1.38 µM)	0.5 (≈ 1.38 µM)	4 (≈ 11 µM)	–	–	0.13 (≈ 0.359 µM)	0.06 (≈ 0.166 µM)	–	–	–	–	–
–	CC(C)(C)n1cc(C(=O)O)c(=O)c2cc(F)c(N3CCC(N)C3)nc21.CS(=O)(=O)O (configuration not stated)	0.25	0.015	0.25	1.4	3.5	2	–	0.25	1	1	2.1	–	0.13	0.13	1.4	–	–	–	–
2 (≈ 5.12 µM)	CCNCC1CCN(c2nc3c(cc2F)c(=O)c(C(=O)O)cn3C(C)(C)C)C1 (configuration not stated)	0.25 (≈ 0.64 µM)	0.13 (≈ 0.333 µM)	2 (≈ 5.12 µM)	–	–	–	–	1 (≈ 2.56 µM)	1 (≈ 2.56 µM)	8 (≈ 20.5 µM)	–	–	0.25 (≈ 0.64 µM)	0.13 (≈ 0.333 µM)	–	–	–	–	–
–	CC(C)(C)n1cc(C(=O)O)c(=O)c2cc(F)c(N3C[C@@H]4C[C@H]3CN4)nc21	0.13 (≈ 0.361 µM)	0.13 (≈ 0.361 µM)	1 (≈ 2.77 µM)	4	14	0.5 (≈ 1.39 µM)	–	2 (≈ 5.55 µM)	0.13 (≈ 0.361 µM)	4 (≈ 11.1 µM)	10.8	–	0.25 (≈ 0.694 µM)	0.13 (≈ 0.361 µM)	0.5	–	–	–	–
–	CCn1cc(C(=O)O)c(=O)c2cc(F)c(N3CCNCC3)cc21 [NORFLOXACIN]	0.03 (≈ 0.0939 µM)	0.25 (≈ 0.783 µM)	4 (≈ 12.5 µM)	13	12.6	0.5 (≈ 1.57 µM)	1.9	0.13 (≈ 0.407 µM)	0.015 (≈ 0.047 µM)	8 (≈ 25.1 µM)	8	–	0.06 (≈ 0.188 µM)	0.13 (≈ 0.407 µM)	–	–	–	–	–
–	CN1CCN(c2nc3c(cc2F)c(=O)c(C(=O)O)cn3C(C)(C)C)CC1	0.06 (≈ 0.166 µM)	0.06 (≈ 0.166 µM)	2 (≈ 5.52 µM)	–	–	–	–	0.25 (≈ 0.69 µM)	0.5 (≈ 1.38 µM)	0.5 (≈ 1.38 µM)	–	–	0.06 (≈ 0.166 µM)	0.06 (≈ 0.166 µM)	–	–	–	1 (≈ 2.76 µM)	–
–	CN1C2CCC1CN(c1nc3c(cc1F)c(=O)c(C(=O)O)cn3C(C)(C)C)C2.CS(=O)(=O)O	0.1	0.25	2	–	–	4	–	2	2	16	–	–	0.25	0.5	–	–	–	–	–
–	CC(C)(C)n1cc(C(=O)O)c(=O)c2cc(F)c(N3C[C@@H](CN)[C@H](F)C3)nc21.CS(=O)(=O)O	0.13	0.004	0.03	–	18	0.5	–	1	0.5	0.25	–	–	0.06	0.06	0.8	–	–	–	–
–	CC1CN(c2cc3c(cc2F)c(=O)c(C(=O)O)cn3C(C)(C)C)CCN1 (configuration not stated)	0.015 (≈ 0.0415 µM)	0.06 (≈ 0.166 µM)	1 (≈ 2.77 µM)	–	25	–	–	0.5 (≈ 1.38 µM)	0.5 (≈ 1.38 µM)	4 (≈ 11.1 µM)	5.4	–	0.03 (≈ 0.083 µM)	0.008 (≈ 0.0221 µM)	5.4	–	1560 (≈ 4320 µM)	1 (≈ 2.77 µM)	–
–	CC(C)(C)n1cc(C(=O)O)c(=O)c2cc(F)c(N3CCC(N)C3)cc21.Cl (configuration not stated)	0.25	0.03	0.25	5.4	19.9	1	–	1	0.5	2	23	–	0.13	0.06	8.2	–	70	–	–
–	CC(C)(C)n1cc(C(=O)O)c(=O)c2cc(F)c(N3CCC(CN)C3)cc21 (configuration not stated)	0.25 (≈ 0.692 µM)	0.03 (≈ 0.083 µM)	0.25 (≈ 0.692 µM)	–	–	0.5 (≈ 1.38 µM)	–	2 (≈ 5.53 µM)	2 (≈ 5.53 µM)	0.5 (≈ 1.38 µM)	–	–	0.25 (≈ 0.692 µM)	0.25 (≈ 0.692 µM)	–	–	–	–	–
–	CNC1CCN(c2nc3c(cc2F)c(=O)c(C(=O)O)cn3C(C)(C)C)C1 (configuration not stated)	0.13 (≈ 0.359 µM)	0.06 (≈ 0.166 µM)	0.5 (≈ 1.38 µM)	–	–	2 (≈ 5.52 µM)	–	1 (≈ 2.76 µM)	0.5 (≈ 1.38 µM)	8 (≈ 22.1 µM)	–	–	0.06 (≈ 0.166 µM)	0.06 (≈ 0.166 µM)	–	–	–	–	–
2 (≈ 5.53 µM)	CC1(N)CCN(c2cc3c(cc2F)c(=O)c(C(=O)O)cn3C(C)(C)C)C1 (configuration not stated)	0.25 (≈ 0.692 µM)	0.06 (≈ 0.166 µM)	0.5 (≈ 1.38 µM)	–	–	–	–	2 (≈ 5.53 µM)	1 (≈ 2.77 µM)	4 (≈ 11.1 µM)	–	–	0.5 (≈ 1.38 µM)	0.5 (≈ 1.38 µM)	–	–	–	–	–
–	CC(C)(C)n1cc(C(=O)O)c(=O)c2cc(F)c(N3CCNC(CF)C3)cc21 (configuration not stated)	0.13 (≈ 0.343 µM)	0.13 (≈ 0.343 µM)	2 (≈ 5.27 µM)	–	–	4 (≈ 10.5 µM)	–	1 (≈ 2.64 µM)	0.5 (≈ 1.32 µM)	8 (≈ 21.1 µM)	–	–	0.13 (≈ 0.343 µM)	0.25 (≈ 0.659 µM)	–	–	–	–	–

— ChEMBL document CHEMBL1124759, “Fluoronaphthyridines and quinolones as antibacterial agents. 2. Synthesis and structure-activity relationships of new 1-tert-butyl 7-substituted derivatives” (J Med Chem, 1990)
